Results as given in ChEMBL document CHEMBL3271984, “Antifungal activity of 4-substituted crotonic acid esters” (1976).
≈ marks a conversion by molar mass, not a printed value. Calls of active or inactive are those of the source. No cut-off for these calls is given here.

Legend:
[1] = system: Trichophyton mentagrophytes; assay: Antifungal activity against Trichophyton mentagrophytes ATCC 9129 assessed as growth inhibition at pH 5.6 incubated for 5 days in absence of 10% beef serum; format: functional; settings: ATCC 9129, 120 h, read-out: MIC100
Procedure, shortened: (§1)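 Agar dilution in Sabouraud dextrose agar at pH 5.6 or 7.0, with or without 10% beef serum. C. albicans and M. mucedo were incubated 20 h at 37°; A. niger and T. mentagrophytes 5 days at 28°. The value is the minimal µg/ml giving 100% inhibition. Steps were 1 µg/ml up to 10, 2 up to 20, then 10 up to 100 µg/ml maximum.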

Candida albicans [2] = assay: Antifungal activity against Candida albicans ATCC 10231 assessed as growth inhibition at pH 7 incubated for 20 hrs in presence of 10% beef serum; format: functional; settings: for MIC: ATCC 10231, 20 h, read-out: MIC100; procedure, shortened: as §1
Candida albicans [3] = assay: Antifungal activity against Candida albicans ATCC 10231 assessed as growth inhibition at pH 5.6 incubated for 20 hrs in absence of 10% beef serum; format: functional; settings: for MIC: ATCC 10231, 20 h, read-out: MIC100; procedure, shortened: as §1
Mucor mucedo [4] = assay: Antifungal activity against Mucor mucedo ATCC 7941 assessed as growth inhibition at pH 5.6 incubated for 20 hrs in presence of 10% beef serum; format: functional; settings: ATCC 7941, 20 h, read-out: MIC100; procedure, shortened: as §1
Aspergillus niger [5] = assay: Antifungal activity against Aspergillus niger ATCC 1004 assessed as growth inhibition at pH 5.6 incubated for 5 days in presence of 10% beef serum; format: functional; settings: for MIC: ATCC 1004, 120 h, read-out: MIC100; procedure, shortened: as §1
[6] = system: Trichophyton mentagrophytes; assay: Antifungal activity against Trichophyton mentagrophytes ATCC 9129 assessed as growth inhibition at pH 7 incubated for 5 days in presence of 10% beef serum; format: functional; settings: ATCC 9129, 120 h, read-out: MIC100; procedure, shortened: as §1
Mucor mucedo [7] = assay: Antifungal activity against Mucor mucedo ATCC 7941 assessed as growth inhibition at pH 7 incubated for 20 hrs in presence of 10% beef serum; format: functional; settings: ATCC 7941, 20 h, read-out: MIC100; procedure, shortened: as §1
Mucor mucedo [8] = assay: Antifungal activity against Mucor mucedo ATCC 7941 assessed as growth inhibition at pH 5.6 incubated for 20 hrs in absence of 10% beef serum; format: functional; settings: ATCC 7941, 20 h, read-out: MIC100; procedure, shortened: as §1
Candida albicans [9] = assay: Antifungal activity against Candida albicans ATCC 10231 assessed as growth inhibition at pH 5.6 incubated for 20 hrs in presence of 10% beef serum; format: functional; settings: for MIC: ATCC 10231, 20 h, read-out: MIC100; procedure, shortened: as §1
Aspergillus niger [10] = assay: Antifungal activity against Aspergillus niger ATCC 1004 assessed as growth inhibition at pH 7 incubated for 5 days in absence of 10% beef serum; format: functional; settings: for MIC: ATCC 1004, 120 h, read-out: MIC100; procedure, shortened: as §1
Aspergillus niger [11] = assay: Antifungal activity against Aspergillus niger ATCC 1004 assessed as growth inhibition at pH 5.6 incubated for 5 days in absence of 10% beef serum; format: functional; settings: for MIC: ATCC 1004, 120 h, read-out: MIC100; procedure, shortened: as §1
Aspergillus niger [12] = assay: Antifungal activity against Aspergillus niger ATCC 1004 assessed as growth inhibition at pH 7 incubated for 5 days in presence of 10% beef serum; format: functional; settings: for MIC: ATCC 1004, 120 h, read-out: MIC100; procedure, shortened: as §1
Mucor mucedo [13] = assay: Antifungal activity against Mucor mucedo ATCC 7941 assessed as growth inhibition at pH 7 incubated for 20 hrs in absence of 10% beef serum; format: functional; settings: ATCC 7941, 20 h, read-out: MIC100; procedure, shortened: as §1
[14] = system: Trichophyton mentagrophytes; assay: Antifungal activity against Trichophyton mentagrophytes ATCC 9129 assessed as growth inhibition at pH 7 incubated for 5 days in absence of 10% beef serum; format: functional; settings: ATCC 9129, 120 h, read-out: MIC100; procedure, shortened: as §1
[15] = system: Trichophyton mentagrophytes; assay: Antifungal activity against Trichophyton mentagrophytes ATCC 9129 assessed as growth inhibition at pH 5.6 incubated for 5 days in presence of 10% beef serum; format: functional; settings: ATCC 9129, 120 h, read-out: MIC100; procedure, shortened: as §1
Candida albicans [16] = assay: Antifungal activity against Candida albicans ATCC 10231 assessed as growth inhibition at pH 7 incubated for 20 hrs in absence of 10% beef serum; format: functional; settings: for MIC: ATCC 10231, 20 h, read-out: MIC100; procedure, shortened: as §1
[17] = system: Trichophyton mentagrophytes; assay: Antifungal activity against Trichophyton mentagrophytes ATCC 9129 incubated for 5 days; format: functional, organism-based
Aspergillus niger [18] = assay: Antifungal activity against Aspergillus niger ATCC 1004 incubated for 5 days; format: functional, organism-based
Candida albicans [19] = assay: Antifungal activity against Candida albicans ATCC 10231 incubated for 20 hrs; format: functional, organism-based
Mucor mucedo [20] = assay: Antifungal activity against Mucor mucedo ATCC 7941 incubated for 20 hrs; format: functional, organism-based

MIC [1]	MIC (Candida albicans [2])	MIC (Candida albicans [3])	MIC (Mucor mucedo [4])	MIC (Aspergillus niger [5])	MIC [6]	MIC (Mucor mucedo [7])	MIC (Mucor mucedo [8])	MIC (Candida albicans [9])	MIC (Aspergillus niger [10])	MIC (Aspergillus niger [11])	MIC (Aspergillus niger [12])	MIC (Mucor mucedo [13])	MIC [14]	MIC [15]	MIC (Candida albicans [16])	SMILES	Activity [17]	Activity (Aspergillus niger [18])	Activity (Candida albicans [19])	Activity (Mucor mucedo [20])	also measured
< 1 µg/mL	40 µg/mL	18 µg/mL (≈ 86.9 µM)	5 µg/mL	90 µg/mL	7 µg/mL	7 µg/mL	4 µg/mL (≈ 19.3 µM)	30 µg/mL	60 µg/mL (≈ 290 µM)	80 µg/mL (≈ 386 µM)	80 µg/mL	4 µg/mL (≈ 19.3 µM)	3 µg/mL (≈ 14.5 µM)	3 µg/mL	30 µg/mL (≈ 145 µM)	CCCOC(=O)/C=C/CBr	–	–	–	–	–
< 1 µg/mL	2 µg/mL	< 1 µg/mL	< 1 µg/mL	5 µg/mL	9 µg/mL	< 1 µg/mL	< 1 µg/mL	< 1 µg/mL	5 µg/mL (≈ 4.51 µM)	2 µg/mL (≈ 1.8 µM)	7 µg/mL	< 1 µg/mL	3 µg/mL (≈ 2.7 µM)	< 1 µg/mL	< 1 µg/mL	CC1/C=C/C=C/C=C/C=C/C=C/C=C/C=C/C(OC2O[C@H](C)[C@@H](O)[C@H](N)[C@@H]2O)CC(O)C(C(=O)O)C(O)CC(=O)CC(O)CC(O)CC(O)CC(=O)CCCC(=O)CC(=O)OC1C(C)CC(C)C(O)CC(=O)c1ccc(N)cc1 (stereo partly drawn)	–	–	–	–	–
< 1 µg/mL	18 µg/mL	8 µg/mL (≈ 33.3 µM)	4 µg/mL	50 µg/mL	4 µg/mL	5 µg/mL	< 1 µg/mL	18 µg/mL	40 µg/mL (≈ 167 µM)	40 µg/mL (≈ 167 µM)	40 µg/mL	3 µg/mL (≈ 12.5 µM)	2 µg/mL (≈ 8.33 µM)	2 µg/mL	10 µg/mL (≈ 41.7 µM)	CCOC(=O)/C=C/CI	–	–	–	–	–
4 µg/mL (≈ 29.7 µM)	–	–	80 µg/mL	–	60 µg/mL	90 µg/mL	60 µg/mL (≈ 446 µM)	–	–	–	–	80 µg/mL (≈ 595 µM)	60 µg/mL (≈ 446 µM)	40 µg/mL	–	COC(=O)/C=C/CCl	–	–	–	–	MIC100 (Candida albicans [2]): inactive; MIC100 (Candida albicans [3]): inactive; MIC100 (Aspergillus niger [5]): inactive; MIC100 (Candida albicans [9]): inactive; MIC100 (Aspergillus niger [10]): inactive; MIC100 (Aspergillus niger [11]): inactive; MIC100 (Aspergillus niger [12]): inactive; MIC100 (Candida albicans [16]): inactive
< 1 µg/mL	30 µg/mL	10 µg/mL (≈ 37.3 µM)	5 µg/mL	70 µg/mL	7 µg/mL	7 µg/mL	2 µg/mL (≈ 7.46 µM)	20 µg/mL	20 µg/mL (≈ 74.6 µM)	30 µg/mL (≈ 112 µM)	70 µg/mL	4 µg/mL (≈ 14.9 µM)	< 1 µg/mL	3 µg/mL	12 µg/mL (≈ 44.8 µM)	CCCCOC(=O)/C=C/CI	–	–	–	–	–
< 1 µg/mL	< 1 µg/mL	< 1 µg/mL	< 1 µg/mL	< 1 µg/mL	< 1 µg/mL	< 1 µg/mL	< 1 µg/mL	< 1 µg/mL	< 1 µg/mL	< 1 µg/mL	< 1 µg/mL	< 1 µg/mL	< 1 µg/mL	< 1 µg/mL	< 1 µg/mL	C[C@@H]1[C@H](O)[C@@H](C)/C=C/C=C/C=C/C=C/C=C/C=C/C=C/[C@H](O[C@@H]2O[C@H](C)[C@@H](O)[C@H](N)[C@@H]2O)C[C@@H]2O[C@](O)(C[C@@H](O)C[C@@H](O)[C@H](O)CC[C@@H](O)C[C@@H](O)CC(=O)O[C@H]1C)C[C@H](O)[C@H]2C(=O)O [AMPHOTERICIN B]	–	–	–	–	–
–	–	–	–	–	–	–	–	–	–	–	–	–	–	–	–	C/C=C/C(=O)OCC	inactive	inactive	inactive	inactive	–
–	–	–	–	–	–	–	–	–	–	–	–	–	–	–	–	C/C=C/C(=O)OC	inactive	inactive	inactive	inactive	–
< 1 µg/mL	18 µg/mL	16 µg/mL (≈ 70.8 µM)	10 µg/mL	40 µg/mL	4 µg/mL	8 µg/mL	9 µg/mL (≈ 39.8 µM)	30 µg/mL	30 µg/mL (≈ 133 µM)	30 µg/mL (≈ 133 µM)	40 µg/mL	9 µg/mL (≈ 39.8 µM)	2 µg/mL (≈ 8.85 µM)	3 µg/mL	20 µg/mL (≈ 88.5 µM)	COC(=O)/C=C/CI	–	–	–	–	–
–	–	–	–	–	–	–	–	–	–	–	–	–	–	–	–	C/C=C/C(=O)OCCCC	inactive	inactive	inactive	inactive	–
–	–	–	–	–	–	–	–	–	–	–	–	–	–	–	–	C=CC(=O)OC	inactive	inactive	inactive	inactive	–
